Reference: ChEMBL document CHEMBL4266062, “Discovery of JND3229 as a New EGFRC797S Mutant Inhibitor with In Vivo Monodrug Efficacy” (ACS Med Chem Lett, 2018)
The source made the active and inactive calls. The rule behind the calls is not given here.

Tests used:
BaF3 [1] = test: Antitumor activity against mouse BAF3 cells harboring EGFR 19D/T790M/C797S mutant implanted in Balb/c mouse assessed as tumor growth inhibition at 60 mg/kg, po administered once daily via gavage for 10 days co-treated with cetuximab once every other day relative to control; assay type: functional; details: 240 h, read-out: TGI
Summary of the method: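 Same BaF3-EGFR19D/T790M/C797S xenograft in BALB/c mice (n = 6). Positive-control regimen: 60 mg/kg in 10% NMP/90% PEG300 by oral gavage once daily, plus cetuximab 1 mg/kg in 0.9% NaCl/water ip every other day. Relative tumor volume measured every 2–3 days. TGI taken on the final treatment day versus control; Student's t test.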

[2] = system: Epidermal growth factor receptor (Homo sapiens), P00533 [L858R,T790M,C797S]; test: Inhibition of EGFR T790M/L858R/C797S mutant (unknown origin) expressed in mouse BAF3 cells assessed as reduction in EGF-induced receptor phosphorylation preincubated for 2 hrs followed by EGF stimulation for 15 mins by Western blot analysis; assay type: cell-based
Summary of the method: (§1)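 BaF3 cells stably transfected with the mutant EGFR were treated for 2 h across a range of compound concentrations, then stimulated with EGF for 15 min. Cell lysates were collected, and EGFR phosphorylation was read out by Western blot.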

[3] = system: Epidermal growth factor receptor (Homo sapiens), P00533 [UNDEFINED MUTATION]; test: Inhibition of EGFR 19D/T790M/C797S mutant (unknown origin) expressed in mouse BAF3 cells assessed as reduction in EGF-induced receptor phosphorylation preincubated for 2 hrs followed by EGF stimulation for 15 mins by Western blot analysis; assay type: cell-based; summary of the method: as §1
Mus musculus [4] = test: In vivo inhibition of EGFR phosphorylation in tumor of Balb/c mouse implanted with mouse BAF3-EGFR 19D/T790M/C797S mutant cells at 10 mg/kg, ip administered twice daily for 10 days by H and E staining based IHC analysis; assay type: functional, organism-based
Summary of the method: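 Xenograft tumor sections taken from the 10 mg/kg ip twice-daily treated mice and controls. Sections stained with H&E and anti-p-EGFR antibody. p-EGFR labeling quantified as relative integrated optical density; Student's t test versus control.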

A-431 = test: Antiproliferative activity against human A431 cells harboring wild type EGFR after 72 hrs by resazurin dye based assay; assay type: functional, cell-based; details: A-431, 72 h
Mus musculus [5] = test: Toxicity in Balb/c mouse implanted with mouse BAF3-EGFR 19D/T790M/C797S mutant cells assessed as change in body weight at 10 mg/kg, ip administered twice daily for 10 days measured every 2 to 3 days during compound dosing; assay type: organism-based; details: in vivo
Summary of the method: (§2)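 BALB/c mice with established BaF3-EGFR19D/T790M/C797S xenografts (n = 6); 10 mg/kg in 0.5% HPMC ip twice daily for 10 days versus vehicle. Relative tumor volume and body weight recorded every 2–3 days. TGI taken on the final treatment day versus control; Student's t test.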

BaF3 [6] = test: Antiproliferative activity against mouse BAF3 cells harboring EGFR L858R/T790M/C797S mutant after 72 hrs by resazurin dye based assay; assay type: functional, cell-based; details: BaF3, 72 h
BaF3 [7] = test: Antiproliferative activity against mouse BAF3 cells harboring EGFR 19D/T790M/C797S mutant after 72 hrs by resazurin dye based assay; assay type: functional, cell-based; details: BaF3, 72 h
NCI-H1975 = test: Antiproliferative activity against human NCI-H1975 cells harboring EGFR L858R/T790M mutant after 72 hrs by resazurin dye based assay; assay type: functional, cell-based; details: NCI-H1975, 72 h
BaF3 [8] = test: Antitumor activity against mouse BAF3 cells harboring EGFR 19D/T790M/C797S mutant implanted in Balb/c mouse assessed as tumor growth inhibition at 10 mg/kg, ip administered twice daily for 10 days relative to control; assay type: functional; details: 240 h, read-out: TGI; summary of the method: as §2
[9] = target: Epidermal growth factor receptor (Homo sapiens, UniProt P00533, L858R/T790M); test: Inhibition of recombinant human EGFR T790M/L858R double mutant using poly (Glu,Tyr) 4:1 as substrate after 1 hr by ELISA
[10] = target: Epidermal growth factor receptor (Homo sapiens, UniProt P00533, C797S/L858R/T790M); test: Inhibition of recombinant human C-terminal His-tagged/N-terminal GST-tagged EGFR (668 to 1210 residues) T790M/L858R/C797S mutant using poly (Glu,Tyr) 4:1 as substrate after 1 hr by ELISA
Chain of Epidermal growth factor receptor (Homo sapiens, UniProt P00533, C797S/L858R/T790M) (P00533 25-1210 T790M/C797S/L858R limits assumed): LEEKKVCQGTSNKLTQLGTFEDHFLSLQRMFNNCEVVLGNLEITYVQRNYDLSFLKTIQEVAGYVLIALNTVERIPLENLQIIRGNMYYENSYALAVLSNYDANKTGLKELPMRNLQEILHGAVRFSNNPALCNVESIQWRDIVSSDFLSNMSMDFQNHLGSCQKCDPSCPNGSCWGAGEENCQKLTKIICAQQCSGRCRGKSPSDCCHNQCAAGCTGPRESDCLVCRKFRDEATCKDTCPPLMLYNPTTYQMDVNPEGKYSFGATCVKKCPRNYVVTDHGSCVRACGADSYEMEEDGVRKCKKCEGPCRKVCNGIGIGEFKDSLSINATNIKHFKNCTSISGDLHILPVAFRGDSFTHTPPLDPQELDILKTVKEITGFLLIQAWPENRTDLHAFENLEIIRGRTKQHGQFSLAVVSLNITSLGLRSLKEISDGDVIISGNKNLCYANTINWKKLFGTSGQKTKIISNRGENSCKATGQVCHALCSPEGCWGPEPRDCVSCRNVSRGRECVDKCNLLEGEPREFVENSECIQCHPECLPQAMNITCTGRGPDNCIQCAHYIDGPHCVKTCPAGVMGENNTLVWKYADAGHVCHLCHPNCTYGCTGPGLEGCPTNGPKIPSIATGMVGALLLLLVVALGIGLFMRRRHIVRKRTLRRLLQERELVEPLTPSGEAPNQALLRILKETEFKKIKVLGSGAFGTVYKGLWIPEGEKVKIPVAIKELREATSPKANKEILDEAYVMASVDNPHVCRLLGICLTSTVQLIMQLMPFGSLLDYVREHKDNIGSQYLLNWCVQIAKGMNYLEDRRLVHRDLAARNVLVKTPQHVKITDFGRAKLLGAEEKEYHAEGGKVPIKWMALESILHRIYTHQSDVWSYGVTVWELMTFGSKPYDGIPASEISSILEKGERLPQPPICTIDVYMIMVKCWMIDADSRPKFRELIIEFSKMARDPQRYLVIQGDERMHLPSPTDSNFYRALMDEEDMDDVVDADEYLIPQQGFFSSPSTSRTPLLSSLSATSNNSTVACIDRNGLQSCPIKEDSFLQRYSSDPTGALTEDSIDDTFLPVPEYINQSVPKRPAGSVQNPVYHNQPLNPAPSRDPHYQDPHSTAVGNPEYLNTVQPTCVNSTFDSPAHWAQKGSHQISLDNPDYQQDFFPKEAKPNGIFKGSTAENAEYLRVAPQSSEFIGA

Chain of Epidermal growth factor receptor (Homo sapiens), P00533 [UNDEFINED MUTATION] (P00533 whole entry, looked up, stated change not applied): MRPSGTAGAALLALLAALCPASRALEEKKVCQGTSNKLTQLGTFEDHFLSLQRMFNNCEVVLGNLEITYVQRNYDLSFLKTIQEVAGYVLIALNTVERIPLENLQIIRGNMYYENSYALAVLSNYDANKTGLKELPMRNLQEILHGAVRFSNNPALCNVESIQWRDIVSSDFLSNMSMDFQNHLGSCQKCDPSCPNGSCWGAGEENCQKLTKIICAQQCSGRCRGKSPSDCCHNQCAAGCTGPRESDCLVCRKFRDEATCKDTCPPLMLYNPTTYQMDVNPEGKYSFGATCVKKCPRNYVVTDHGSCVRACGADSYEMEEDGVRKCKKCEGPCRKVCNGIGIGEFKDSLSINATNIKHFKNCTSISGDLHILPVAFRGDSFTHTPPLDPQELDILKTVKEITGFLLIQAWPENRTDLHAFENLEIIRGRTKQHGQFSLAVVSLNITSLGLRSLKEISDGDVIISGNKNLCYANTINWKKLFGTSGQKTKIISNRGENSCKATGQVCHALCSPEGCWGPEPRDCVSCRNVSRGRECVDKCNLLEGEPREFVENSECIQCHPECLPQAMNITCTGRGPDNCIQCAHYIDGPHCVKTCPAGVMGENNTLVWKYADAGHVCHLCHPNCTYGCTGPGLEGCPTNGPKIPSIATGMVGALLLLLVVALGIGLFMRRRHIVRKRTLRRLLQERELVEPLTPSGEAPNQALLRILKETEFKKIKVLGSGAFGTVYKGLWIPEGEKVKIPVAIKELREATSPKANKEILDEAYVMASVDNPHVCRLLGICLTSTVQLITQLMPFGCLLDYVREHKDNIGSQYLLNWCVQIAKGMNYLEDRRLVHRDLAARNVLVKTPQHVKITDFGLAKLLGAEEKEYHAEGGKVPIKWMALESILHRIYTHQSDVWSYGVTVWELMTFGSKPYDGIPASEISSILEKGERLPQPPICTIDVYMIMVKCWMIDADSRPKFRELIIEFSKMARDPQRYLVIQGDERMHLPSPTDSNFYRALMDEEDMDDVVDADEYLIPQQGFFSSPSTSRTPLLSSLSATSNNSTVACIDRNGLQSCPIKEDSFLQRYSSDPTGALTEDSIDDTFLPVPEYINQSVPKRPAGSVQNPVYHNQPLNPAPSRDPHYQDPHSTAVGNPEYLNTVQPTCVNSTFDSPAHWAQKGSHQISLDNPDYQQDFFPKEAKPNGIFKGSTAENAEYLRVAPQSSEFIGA
Chain of Epidermal growth factor receptor (Homo sapiens, UniProt P00533, L858R/T790M) (P00533 25-1210 T790M/L858R limits assumed): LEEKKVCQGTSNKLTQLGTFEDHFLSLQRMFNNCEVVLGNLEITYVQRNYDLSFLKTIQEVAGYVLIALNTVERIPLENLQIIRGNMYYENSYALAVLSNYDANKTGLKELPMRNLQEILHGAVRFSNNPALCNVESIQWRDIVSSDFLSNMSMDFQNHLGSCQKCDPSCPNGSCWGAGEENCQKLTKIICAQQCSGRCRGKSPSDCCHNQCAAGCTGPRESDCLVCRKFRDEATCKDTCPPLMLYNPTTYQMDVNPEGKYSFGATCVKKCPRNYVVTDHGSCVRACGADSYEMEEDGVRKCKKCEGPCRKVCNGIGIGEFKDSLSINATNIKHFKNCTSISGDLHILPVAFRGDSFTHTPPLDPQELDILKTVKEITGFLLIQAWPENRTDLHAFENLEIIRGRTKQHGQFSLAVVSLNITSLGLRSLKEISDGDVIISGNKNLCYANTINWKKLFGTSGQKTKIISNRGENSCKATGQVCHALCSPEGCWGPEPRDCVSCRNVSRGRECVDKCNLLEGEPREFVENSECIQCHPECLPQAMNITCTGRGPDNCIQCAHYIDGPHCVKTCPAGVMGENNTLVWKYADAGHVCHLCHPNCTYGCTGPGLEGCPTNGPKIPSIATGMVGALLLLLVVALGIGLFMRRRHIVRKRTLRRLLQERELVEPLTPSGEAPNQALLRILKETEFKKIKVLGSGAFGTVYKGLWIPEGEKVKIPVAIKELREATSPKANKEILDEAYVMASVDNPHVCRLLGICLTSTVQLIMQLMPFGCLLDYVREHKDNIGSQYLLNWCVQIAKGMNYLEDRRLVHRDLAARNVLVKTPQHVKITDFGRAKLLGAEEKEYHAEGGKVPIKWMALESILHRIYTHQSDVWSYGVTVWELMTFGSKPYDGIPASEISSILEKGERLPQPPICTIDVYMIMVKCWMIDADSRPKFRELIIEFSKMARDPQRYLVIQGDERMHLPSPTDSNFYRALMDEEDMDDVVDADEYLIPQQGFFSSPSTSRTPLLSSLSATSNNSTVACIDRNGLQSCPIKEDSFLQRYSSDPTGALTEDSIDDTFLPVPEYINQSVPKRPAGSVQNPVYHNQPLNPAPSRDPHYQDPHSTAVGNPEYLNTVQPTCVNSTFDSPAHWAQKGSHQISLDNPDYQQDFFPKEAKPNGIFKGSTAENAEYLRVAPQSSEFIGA
Chain of Epidermal growth factor receptor (Homo sapiens), P00533 [L858R,T790M,C797S] (P00533 whole entry T790M/C797S/L858R): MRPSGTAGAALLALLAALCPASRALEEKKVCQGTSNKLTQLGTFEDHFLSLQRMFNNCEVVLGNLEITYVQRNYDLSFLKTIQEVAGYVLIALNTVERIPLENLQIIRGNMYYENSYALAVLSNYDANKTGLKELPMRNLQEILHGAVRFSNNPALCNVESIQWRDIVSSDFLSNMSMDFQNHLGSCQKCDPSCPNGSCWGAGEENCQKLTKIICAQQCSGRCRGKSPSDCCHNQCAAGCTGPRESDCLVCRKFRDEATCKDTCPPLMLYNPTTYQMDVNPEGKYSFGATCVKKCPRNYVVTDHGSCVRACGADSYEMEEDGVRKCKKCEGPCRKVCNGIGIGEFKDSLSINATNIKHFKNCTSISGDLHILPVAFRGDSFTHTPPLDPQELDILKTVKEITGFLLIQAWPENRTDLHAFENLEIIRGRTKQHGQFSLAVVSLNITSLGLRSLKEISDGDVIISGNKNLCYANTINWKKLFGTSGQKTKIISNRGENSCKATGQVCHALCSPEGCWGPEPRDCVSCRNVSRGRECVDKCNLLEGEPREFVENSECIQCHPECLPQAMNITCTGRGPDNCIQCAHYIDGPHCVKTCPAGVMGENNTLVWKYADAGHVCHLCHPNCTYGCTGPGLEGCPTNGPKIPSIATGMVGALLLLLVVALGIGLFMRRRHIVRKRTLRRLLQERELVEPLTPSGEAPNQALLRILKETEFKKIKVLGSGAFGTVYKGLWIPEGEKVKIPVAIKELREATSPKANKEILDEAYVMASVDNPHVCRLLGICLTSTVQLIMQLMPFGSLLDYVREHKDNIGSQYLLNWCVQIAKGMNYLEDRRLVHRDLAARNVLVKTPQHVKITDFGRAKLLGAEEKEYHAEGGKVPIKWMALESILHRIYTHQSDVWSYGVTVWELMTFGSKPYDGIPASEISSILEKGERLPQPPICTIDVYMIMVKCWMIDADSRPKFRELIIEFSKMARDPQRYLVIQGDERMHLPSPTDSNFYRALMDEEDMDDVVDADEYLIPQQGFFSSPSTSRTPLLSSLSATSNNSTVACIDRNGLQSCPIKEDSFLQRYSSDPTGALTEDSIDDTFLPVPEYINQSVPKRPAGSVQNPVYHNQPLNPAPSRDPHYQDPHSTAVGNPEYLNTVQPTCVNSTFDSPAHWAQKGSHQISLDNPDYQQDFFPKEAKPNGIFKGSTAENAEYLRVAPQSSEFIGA

Row | IC50 (BaF3 [6]) | IC50 (BaF3 [7]) | IC50 (NCI-H1975) | SMILES | IC50 (A-431) | further results
1 | – | – | – | O=C(Nc1nccs1)C(c1cc(F)ccc1O)N1Cc2ccccc2C1=O (centres undefined) | – | inhibition in vivo at 60 mg/kg (BaF3 [1]): 22.3%
2 | 510 nM | 320 nM | 310 nM | CCC(=O)N[C@H]1CC[C@H](N2C(=O)N(c3ccccc3Cl)Cc3cnc(Nc4ccc(N5CCN(C)CC5)c(C)c4)nc32)CC1 | 270 nM | inhibition [2]: Dose-dependent effect; inhibition [3]: Dose-dependent effect; inhibition (Mus musculus [4]): Active; Activity (Mus musculus [5]): Non-Toxic; inhibition in vivo at 10 mg/kg (BaF3 [8]): 42.2%
3 | 420 nM | 260 nM | 1090 nM | COc1cc(N2CCC(N3CCN(C)CC3)CC2)ccc1Nc1ncc(Cl)c(Nc2ccccc2P(C)(C)=O)n1 [BRIGATINIB] | – | –
4 | – | – | – | N#Cc1ccc(O)c(-c2nc(NCc3cnccn3)c3ccccc3n2)c1 | – | IC50 [9]: 367 nM; IC50 [10]: 85.2 nM

Row | SMILES | IC50 (BaF3 [6]) | IC50 (BaF3 [7]) | IC50 (NCI-H1975) | IC50 (A-431) | further results
5 | C=CC(=O)Nc1cc(Nc2nccc(-c3cn(C)c4ccccc34)n2)c(OC)cc1N(C)CCN(C)C [OSIMERTINIB] | 5150 nM | 4610 nM | […] | […] | –
